# Assay results gathered from unrelated publications.
# Protocols differ between the studies behind these lines.
# Target: Serine/threonine-protein kinase ICK (CILK1, Homo sapiens, UniProt Q9UPZ9)
# Residues used in one study (Q9UPZ9 1-632): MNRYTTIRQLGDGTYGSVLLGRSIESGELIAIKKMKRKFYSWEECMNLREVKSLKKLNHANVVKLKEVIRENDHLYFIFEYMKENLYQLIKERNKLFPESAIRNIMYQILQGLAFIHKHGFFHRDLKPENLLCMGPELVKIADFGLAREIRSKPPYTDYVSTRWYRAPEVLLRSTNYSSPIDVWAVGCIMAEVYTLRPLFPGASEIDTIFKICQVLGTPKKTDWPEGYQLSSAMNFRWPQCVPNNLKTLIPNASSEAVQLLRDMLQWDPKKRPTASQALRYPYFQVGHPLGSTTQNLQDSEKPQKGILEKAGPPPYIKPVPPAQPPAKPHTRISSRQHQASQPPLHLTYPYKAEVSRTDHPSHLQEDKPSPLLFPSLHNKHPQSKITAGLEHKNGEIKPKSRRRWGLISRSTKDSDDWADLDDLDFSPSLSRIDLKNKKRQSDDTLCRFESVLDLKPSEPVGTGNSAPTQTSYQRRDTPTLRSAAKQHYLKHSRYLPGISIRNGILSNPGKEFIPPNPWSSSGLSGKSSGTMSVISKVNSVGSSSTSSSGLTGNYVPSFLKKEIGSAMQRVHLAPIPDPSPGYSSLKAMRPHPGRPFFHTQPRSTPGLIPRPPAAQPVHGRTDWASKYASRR
Structure (SMILES),read-out,technique,concentration,remaining binding [%]
O=C(Nc1cccnn1)N1CCC(=Cc2cccc(Oc3ccc(C(F)(F)F)cn3)c2)CC1,cell-free assay,competition with immobilised ligand,1 µM,91
CN(CCCC(F)(F)F)c1nccc(-c2cnn3ncccc23)n1,binding,,1 µM,100
Cc1cnc(Nc2ccc(C(=O)N3CCC(N4CCCC4)CC3)cc2)nc1-c1cc2ccccc2s1,binding,competition with immobilised ligand,1 µM,64
CN(c1nccc(-c2cnn3ncccc23)n1)C1CC1,binding,,1 µM,100
Nc1ncc2c(n1)-c1c([nH]c3ccc(C#CC4CC4)cc13)CCCC2,binding,competition with immobilised ligand,1 µM,98
c1cnn2ncc(-c3ccnc(N4CCC45COC5)n3)c2c1,binding,,1 µM,69
c1cncc(-c2cccc(Nc3nccc(NC4CCCCC4)n3)c2)c1,binding,competition with immobilised ligand,10 µM,50
CN([C@@H]1CCc2c(CC(=O)O)c3ccccc3n2C1)S(=O)(=O)c1ccc(F)cc1,cell-free assay,competition with immobilised ligand,1 µM,100
C[C@@H](c1ccc(-n2cnc3c(N)ncnc32)cc1)N1CCc2nn(C)c(Cc3ccccc3)c2C1=O,binding,competition with immobilised ligand,0.1 µM,48
O=C(c1ccc(Nc2ncc(Cl)c(-c3ccc(Cl)s3)n2)cc1)N1CCC(N2CCCC2)CC1,binding,competition with immobilised ligand,1 µM,32
COc1cnc(Nc2cccc(S(N)(=O)=O)c2)nc1N1CCN(c2ccccc2)CC1,binding,competition with immobilised ligand,1 µM,72
CN(C)c1ncc(F)c(-c2cnn3ncccc23)n1,binding,,1 µM,89
COc1cnc(Nc2cccc(S(N)(=O)=O)c2)nc1N1CCN(c2ccccc2)C(=O)C1,binding,competition with immobilised ligand,1 µM,75
CCOCCn1cc(C(=O)Nc2ccc(-n3nc(-c4cccnc4)cc3C(F)(F)F)cn2)ccc1=O,cell-free assay,competition with immobilised ligand,1 µM,99
O=C(Nc1c[nH]nc1C(=O)NC1CCNCC1)c1cc(F)cc(F)c1,binding,competition with immobilised ligand,1 µM,84
O=C(Nc1cccnn1)N1CC(C/C=C/c2cncc(Oc3ccc(C(F)(F)F)cn3)n2)C1,cell-free assay,competition with immobilised ligand,1 µM,80
O=C(NCCCN1CCOCC1)c1ccc(Nc2nccc(-c3cc4ccccc4s3)n2)cc1,binding,competition with immobilised ligand,1 µM,64
CNC(=O)Nc1ccc2c(c1)[C@@]1(CC2)OC(=O)N(CC(=O)N(Cc2ccc(F)cc2)[C@@H](C)C(F)(F)F)C1=O,binding,competition with immobilised ligand,1 µM,67
C[C@@H]1CCN(c2nccc(-c3cnn4ncccc34)n2)C1,binding,,1 µM,58
C[C@@]1(Cc2ccc(C#N)cc2)C(=O)N(c2cc(Cl)cc(Cl)c2)c2ncc(C(=O)NC3(c4nc(C5CCC5)no4)CC3)n21,cell-free assay,competition with immobilised ligand,1 µM,100
N[C@H]1CCN(c2nccc(-c3cnn4ncccc34)n2)C1,binding,,1 µM,100
